Key:
[1] = molecular target: Metabotropic glutamate receptor 5 (Rattus norvegicus) (UniProt P31424); assay: Displacement of [3H]M-MPEP from rat mGluR5 expressed in rat cerebrocortical membrane at 1 uM after 60 mins relative to control; type: cell membranes
Liver [2] = assay: Intrinsic clearance in human liver microsomes at 2.5 uM assessed per gram of liver; type: ADME, microsome
Liver [3] = assay: Intrinsic clearance in rat liver microsomes at 2.5 uM assessed per gram of liver; type: ADME, microsome
[4] = molecular target: Metabotropic glutamate receptor 5 (Rattus norvegicus, UniProt P31424); assay: Displacement of [3H]M-MPEP from mGluR5 in Sprague-Dawley rat cerebrocortical membranes after 60 mins
[5] = molecular target: Metabotropic glutamate receptor 5 (Homo sapiens, UniProt P41594); assay: Negative allosteric modulation of human mGluR5a expressed in CHO cells assessed as reduction in DHPG-induced cytosolic Ca2+ influx after 10 to 20 mins by fluo-4/AM-dye based fluorometric analysis; type: functional, cell-based
[6] = Plasma concentration in ip dosed Wistar rat at anxiolytic MED administered as suspension after 45 mins during Vogel punished drinking conflict test; type: ADME, organism-based
Outline: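 Vehicle was a suspension containing 5% Tween 80, given i.p. at the Vogel minimum effective dose. Plasma was sampled about 45 min after dosing, right after the Vogel punished drinking test.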

Rattus norvegicus [7] = assay: Anxiolytic activity in ip dosed Wistar rat assessed as increase in water drinking time during punished period administered as suspension by Vogel punished drinking conflict test; type: functional; settings: read-out: MED
Outline: (§1)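 Vogel punished-drinking test in rats, single i.p. or p.o. dose as suspension in 5% Tween 80; plasma sampled ~45 min after i.p. or ~75 min after p.o. dosing.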

Rattus norvegicus [8] = assay: Anxiolytic activity in po dosed Wistar rat assessed as increase in water drinking time during punished period administered as suspension by Vogel punished drinking conflict test; type: functional; settings: read-out: MED; outline: as §1
Plasma = assay: Plasma concentration in Wistar rat at 30 mg/kg, po administered as single dose; type: ADME, organism-based; settings: in vivo

Chain of Metabotropic glutamate receptor 5 (Homo sapiens, UniProt P41594) (P41594 whole entry): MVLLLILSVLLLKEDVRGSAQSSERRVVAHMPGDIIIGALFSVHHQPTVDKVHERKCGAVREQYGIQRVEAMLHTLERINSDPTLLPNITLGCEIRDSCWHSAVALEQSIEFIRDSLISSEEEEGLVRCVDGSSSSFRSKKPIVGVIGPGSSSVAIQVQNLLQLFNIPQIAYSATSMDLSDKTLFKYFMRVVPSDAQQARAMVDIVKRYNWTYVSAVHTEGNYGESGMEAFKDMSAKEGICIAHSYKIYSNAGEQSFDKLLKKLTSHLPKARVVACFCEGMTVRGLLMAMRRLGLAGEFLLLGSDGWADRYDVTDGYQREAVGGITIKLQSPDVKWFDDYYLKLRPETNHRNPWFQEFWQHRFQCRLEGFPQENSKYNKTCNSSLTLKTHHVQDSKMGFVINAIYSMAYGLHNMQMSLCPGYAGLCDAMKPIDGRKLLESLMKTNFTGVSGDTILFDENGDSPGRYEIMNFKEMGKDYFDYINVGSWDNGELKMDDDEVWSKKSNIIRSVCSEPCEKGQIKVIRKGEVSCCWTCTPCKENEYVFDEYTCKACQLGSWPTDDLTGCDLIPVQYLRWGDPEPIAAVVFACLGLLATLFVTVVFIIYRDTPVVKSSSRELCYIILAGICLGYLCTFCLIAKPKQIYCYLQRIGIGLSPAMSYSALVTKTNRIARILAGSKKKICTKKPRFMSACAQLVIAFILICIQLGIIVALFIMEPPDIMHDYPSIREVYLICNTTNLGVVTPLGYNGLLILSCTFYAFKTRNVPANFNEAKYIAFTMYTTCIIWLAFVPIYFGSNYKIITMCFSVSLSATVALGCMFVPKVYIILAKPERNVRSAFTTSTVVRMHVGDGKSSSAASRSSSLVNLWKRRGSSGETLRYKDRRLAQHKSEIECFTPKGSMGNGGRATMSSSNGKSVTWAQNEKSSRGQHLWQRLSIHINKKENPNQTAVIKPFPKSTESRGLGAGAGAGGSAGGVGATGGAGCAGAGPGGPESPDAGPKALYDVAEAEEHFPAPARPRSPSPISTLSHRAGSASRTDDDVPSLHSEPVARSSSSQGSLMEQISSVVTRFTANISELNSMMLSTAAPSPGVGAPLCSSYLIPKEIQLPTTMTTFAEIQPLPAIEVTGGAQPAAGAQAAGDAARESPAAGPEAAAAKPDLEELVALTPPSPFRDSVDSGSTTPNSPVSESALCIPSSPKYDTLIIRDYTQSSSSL
Chain of Metabotropic glutamate receptor 5 (Rattus norvegicus, UniProt P31424) (P31424 whole entry): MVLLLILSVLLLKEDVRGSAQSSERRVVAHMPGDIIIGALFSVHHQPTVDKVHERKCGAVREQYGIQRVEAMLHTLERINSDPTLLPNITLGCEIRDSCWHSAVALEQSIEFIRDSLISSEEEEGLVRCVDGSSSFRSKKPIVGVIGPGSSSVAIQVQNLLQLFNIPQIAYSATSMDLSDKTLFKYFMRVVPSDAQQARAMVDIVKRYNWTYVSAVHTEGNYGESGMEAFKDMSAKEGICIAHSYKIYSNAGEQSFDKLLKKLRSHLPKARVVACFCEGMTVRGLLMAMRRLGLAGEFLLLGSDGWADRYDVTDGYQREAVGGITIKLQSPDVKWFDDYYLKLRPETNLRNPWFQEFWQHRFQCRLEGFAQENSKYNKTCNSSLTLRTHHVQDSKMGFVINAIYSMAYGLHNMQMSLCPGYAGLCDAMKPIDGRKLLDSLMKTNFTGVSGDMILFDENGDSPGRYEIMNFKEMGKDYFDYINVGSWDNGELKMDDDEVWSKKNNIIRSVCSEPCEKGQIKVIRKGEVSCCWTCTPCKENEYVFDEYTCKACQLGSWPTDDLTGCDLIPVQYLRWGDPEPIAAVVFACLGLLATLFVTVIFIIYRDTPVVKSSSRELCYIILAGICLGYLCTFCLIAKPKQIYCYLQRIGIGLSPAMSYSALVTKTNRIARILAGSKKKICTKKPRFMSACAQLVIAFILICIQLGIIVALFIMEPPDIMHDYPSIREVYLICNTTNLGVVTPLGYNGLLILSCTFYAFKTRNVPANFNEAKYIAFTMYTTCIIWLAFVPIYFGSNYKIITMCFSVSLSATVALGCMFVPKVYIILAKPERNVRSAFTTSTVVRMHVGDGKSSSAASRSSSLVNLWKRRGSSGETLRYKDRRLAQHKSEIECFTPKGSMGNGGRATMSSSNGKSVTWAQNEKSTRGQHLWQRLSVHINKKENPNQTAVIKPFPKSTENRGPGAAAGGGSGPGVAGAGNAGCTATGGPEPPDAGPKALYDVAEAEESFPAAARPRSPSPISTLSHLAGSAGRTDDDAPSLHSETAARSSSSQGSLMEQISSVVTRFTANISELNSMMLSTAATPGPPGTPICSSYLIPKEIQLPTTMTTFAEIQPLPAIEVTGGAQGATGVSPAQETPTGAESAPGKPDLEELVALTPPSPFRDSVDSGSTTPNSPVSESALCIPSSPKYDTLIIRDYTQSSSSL
Chain of Metabotropic glutamate receptor 5 (Rattus norvegicus) (P31424 21-1203 limits assumed): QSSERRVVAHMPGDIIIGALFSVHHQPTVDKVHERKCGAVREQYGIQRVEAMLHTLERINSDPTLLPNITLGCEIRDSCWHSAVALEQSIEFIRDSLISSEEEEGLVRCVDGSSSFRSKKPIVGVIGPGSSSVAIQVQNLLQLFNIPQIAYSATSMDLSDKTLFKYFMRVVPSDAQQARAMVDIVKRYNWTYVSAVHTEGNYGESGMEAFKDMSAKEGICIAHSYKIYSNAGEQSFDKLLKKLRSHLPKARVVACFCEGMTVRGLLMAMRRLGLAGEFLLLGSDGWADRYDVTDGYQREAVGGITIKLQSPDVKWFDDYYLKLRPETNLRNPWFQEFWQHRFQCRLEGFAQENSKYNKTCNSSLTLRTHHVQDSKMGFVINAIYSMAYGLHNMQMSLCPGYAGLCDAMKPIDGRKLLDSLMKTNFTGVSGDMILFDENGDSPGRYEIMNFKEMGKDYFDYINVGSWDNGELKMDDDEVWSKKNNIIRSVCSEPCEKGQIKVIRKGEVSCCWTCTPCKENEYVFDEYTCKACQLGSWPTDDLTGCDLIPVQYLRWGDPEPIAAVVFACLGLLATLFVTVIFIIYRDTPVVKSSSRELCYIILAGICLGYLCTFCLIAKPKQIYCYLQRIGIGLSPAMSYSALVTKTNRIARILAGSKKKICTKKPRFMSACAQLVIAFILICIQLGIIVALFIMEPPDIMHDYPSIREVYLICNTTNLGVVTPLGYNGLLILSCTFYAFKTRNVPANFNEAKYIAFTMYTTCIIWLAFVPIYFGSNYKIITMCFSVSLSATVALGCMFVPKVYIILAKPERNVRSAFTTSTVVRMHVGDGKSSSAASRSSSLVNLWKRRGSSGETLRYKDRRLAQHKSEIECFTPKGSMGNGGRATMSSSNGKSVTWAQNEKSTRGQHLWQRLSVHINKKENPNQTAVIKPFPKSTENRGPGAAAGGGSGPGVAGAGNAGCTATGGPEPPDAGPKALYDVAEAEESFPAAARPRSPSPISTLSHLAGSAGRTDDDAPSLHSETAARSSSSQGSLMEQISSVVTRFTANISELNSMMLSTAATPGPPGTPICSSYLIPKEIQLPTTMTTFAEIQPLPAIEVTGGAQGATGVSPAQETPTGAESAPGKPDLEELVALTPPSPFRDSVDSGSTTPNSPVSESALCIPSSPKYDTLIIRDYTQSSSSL

inhibition [1] | CLint (Liver [2]) | CLint (Liver [3]) | Ki [4] | IC50 [5] | concentration at 0.75 h [6] | concentration (Plasma) | Structure (SMILES) | minimal effective dose (Rattus norvegicus [7]) | minimal effective dose (Rattus norvegicus [8])
8.7% | 0.01 mL/min/g | 0.01 mL/min/g | – | – | – | – | N#Cc1ccc2c(-c3ccc(Cl)cc3)c(S(=O)(=O)c3ccc(F)cc3)cnc2c1 | – | –
76.3% | 0.12 mL/min/g | 0.4 mL/min/g | 180 nM | – | – | – | O=S(=O)(c1ccc(F)cc1)c1cnc2ccc(F)cc2c1-c1ccc(Cl)cc1 | – | –
48% | 0.01 mL/min/g | 0.57 mL/min/g | – | – | – | – | O=S(=O)(c1ccc(F)cc1)c1cnc2cc(Cl)c(F)cc2c1-c1ccc(Cl)cc1 | – | –
39.7% | 0.01 mL/min/g | 0.04 mL/min/g | – | – | – | – | N#Cc1ccc2ncc(S(=O)(=O)c3ccc(F)cc3)c(-c3ccc(Cl)cc3)c2c1 | – | –
– | 0.69 mL/min/g | 0.63 mL/min/g | 13.3 nM | 12 nM | 151 nM | – | O=S(=O)(c1cc(F)cc(F)c1)c1cnc2c(F)cccc2c1-c1ccc(F)cc1 | 30 mg/kg | –
58.3% | 0.01 mL/min/g | 0.2 mL/min/g | – | – | – | – | O=S(=O)(c1ccc(F)cc1)c1cnc2ccc(Cl)cc2c1-c1ccc(Cl)cc1 | – | –
– | 1.61 mL/min/g | 0.19 mL/min/g | – | – | – | – | Cc1cccc(C#Cc2ccccc2)n1 | 3 mg/kg | 3 mg/kg
– | 1.01 mL/min/g | 1.06 mL/min/g | 6.8 nM | 25 nM | 119 nM | – | O=S(=O)(c1cc(Cl)cc(Cl)c1)c1cnc2c(F)cccc2c1-c1ccc(F)cc1 | 30 mg/kg | –
91.5% | 0.28 mL/min/g | 0.06 mL/min/g | 16 nM | – | – | – | O=S(=O)(c1ccc(F)cc1)c1cnc2c(F)cccc2c1-c1ccc(Cl)cc1 | – | –
91.6% | 1.23 to 1.25 mL/min/g | 0.89 mL/min/g | 38.6 nM | – | – | – | O=S(=O)(c1ccc(F)cc1)c1cnc2cc(F)ccc2c1-c1ccc(Cl)cc1 | – | –
– | 0.28 mL/min/g | 0.2 mL/min/g | – | 13 nM | 59.7 nM | 196 nM | O=S(=O)(c1ccc(F)c(F)c1)c1cnc2c(F)cccc2c1-c1ccc(Cl)cc1 | 3 mg/kg | > 30 mg/kg
– | 0.01 mL/min/g | 1.41 mL/min/g | 17.1 nM | 22 nM | – | – | O=S(=O)(c1ccc(F)c(F)c1)c1cnc2cc(F)ccc2c1-c1ccc(Cl)cc1 | 10 mg/kg | 10 mg/kg
– | 0.19 mL/min/g | 0.2 mL/min/g | 31.6 nM | 69 nM | 1210 nM | – | O=S(=O)(c1cccc(F)c1)c1cnc2c(F)cccc2c1-c1ccc(F)cc1 | 30 mg/kg | –
– | 0.41 mL/min/g | 1.53 mL/min/g | 10.7 nM | 35 nM | 90.6 nM | – | O=S(=O)(c1cc(Cl)cc(Cl)c1)c1cnc2cc(F)ccc2c1-c1cccc(F)c1 | 30 mg/kg | –
83.6% | 0.01 mL/min/g | 0.01 mL/min/g | 71.2 nM | – | – | – | O=S(=O)(c1ccc(F)cc1)c1cnc2c(F)c(Cl)ccc2c1-c1ccc(Cl)cc1 | – | –
92.8% | 0.21 mL/min/g | 0.01 mL/min/g | 110 nM | – | – | – | O=S(=O)(c1ccc(F)cc1)c1cnc2cc(Cl)ccc2c1-c1ccc(Cl)cc1 | – | –
– | 0.13 mL/min/g | 0.77 mL/min/g | 30.3 nM | 94 nM | 377 nM | – | O=S(=O)(c1cc(Cl)cc(Cl)c1)c1cnc2cc(F)ccc2c1-c1ccc(Cl)cc1 | 30 mg/kg | –
19% | 0.01 mL/min/g | 0.09 mL/min/g | – | – | – | – | O=S(=O)(c1ccc(F)cc1)c1cnc2c(F)cc(Cl)cc2c1-c1ccc(Cl)cc1 | – | –
43.7% | 0.01 mL/min/g | 0.34 mL/min/g | – | – | – | – | O=S(=O)(c1ccc(F)cc1)c1cnc2cc(F)c(Cl)cc2c1-c1ccc(Cl)cc1 | – | –

Source: ChEMBL document CHEMBL4007421, “Discovery and Preclinical Characterization of 3-((4-(4-Chlorophenyl)-7-fluoroquinoline-3-yl)sulfonyl)benzonitrile, a Novel Non-acetylenic Metabotropic Glutamate Receptor 5 (mGluR5) Negative Allosteric Modulator for Psychiatric Indications” (J Med Chem, 2017)
